Laboratory results as given in ChEMBL document CHEMBL1123566, “Synthesis and cardiac electrophysiological activity of 2- and 3-[(substituted phenyl)alkyl]quinuclidines. Structure-activity relationships” (1987).
“And” between values parts separate entries of the source, which are not always exact repeats. Equal entries are not always repeated.

Tests used:
Canis familiaris [1] = species: Canis familiaris; test: In vitro electrophysiological evaluation in canine cardiac Purkinje fibres reported as percent change Vmax concentration range of 0.1-100 uM; Minimal (<IO%increase or a decrease in CT); format: functional; conditions: Canis lupus familiaris; Purkinje fiber
In short: (§1)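 Canine cardiac Purkinje fibres, intracellular microelectrode recording, paced at a basic cycle length of 1 s. APD95 and Vmax read simultaneously. Compound: 10 mM stock in deionized water, diluted into Tyrode's solution, tested over the stated concentration range. Each fibre used once as its own control. Result is % change from control, given at 10 µM or as the maximum with its concentration. M = <10% decrease or an increase in Vmax.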

Canis familiaris [2] = species: Canis familiaris; test: In vitro electrophysiological evaluation in canine cardiac Purkinje fibres reported as percent change Vmax concentration range of 1-100 uM; Minimal (<IO%increase or a decrease in CT; Minimal (<IO%increase or a decrease in CT); format: functional; conditions: Canis lupus familiaris; Purkinje fiber; in short: as §1
Canis familiaris [3] = species: Canis familiaris; test: In vitro electrophysiological activity in canine cardiac Purkinje fibres given as maximum % change for action potential duration at 100 uM concentration; format: functional, Canis lupus familiaris, Purkinje fiber
In short: (§2)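 Canine cardiac Purkinje fibres, intracellular recording at 1 s basic cycle length, over cumulative concentration ranges. Compound 10 mM stock in deionized water diluted into Tyrode's. Each fibre used once as its own control. Value is the maximum % change from control in APD at 95% repolarization, with the concentration where it occurred; both values given if a biphasic response (>20% reversal) occurred.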

Canis familiaris [4] = species: Canis familiaris; test: In vitro electrophysiological evaluation in canine cardiac Purkinje fibres reported as % change for action potential duration at 1-100 uM concentration range; format: functional, Canis lupus familiaris, Purkinje fiber; in short: as §1
Canis familiaris [5] = species: Canis familiaris; test: In vitro electrophysiological evaluation in canine cardiac Purkinje fibres reported as percent change Vmax concentration range of 0.1-30 uM; format: functional; conditions: Canis lupus familiaris; Purkinje fiber; in short: as §1
Canis familiaris [6] = species: Canis familiaris; test: In vitro electrophysiological evaluation in canine cardiac Purkinje fibres reported as maximum percent change Vmax concentration range of 0.1-30 uM; format: functional; conditions: Canis lupus familiaris; Purkinje fiber; in short: as §1
Canis familiaris [7] = species: Canis familiaris; test: In vitro electrophysiological activity in canine cardiac Purkinje fibres given as maximum % change for action potential duration at 0.1-100 uM concentration; format: functional, Canis lupus familiaris, Purkinje fiber; in short: as §2
Canis familiaris [8] = species: Canis familiaris; test: In vitro electrophysiological activity in canine cardiac Purkinje fibres given as maximum % change for action potential duration t 100 uM concentration; format: functional, Canis lupus familiaris, Purkinje fiber; in short: as §2
Canis familiaris [9] = species: Canis familiaris; test: (§3) In vitro electrophysiological evaluation in canine cardiac Purkinje fibres reported as % change for action potential duration at 0.1-100 uM concentration range; format: functional, Canis lupus familiaris, Purkinje fiber; in short: as §1
Canis familiaris [10] = species: Canis familiaris; test: In vitro electrophysiological evaluation in canine cardiac ventricular muscle reported as % change for conduction time(CT) at 0.1-100 uM concentration range; Minimal (<IO%increase or a decrease in CT); format: functional, Canis lupus familiaris, Muscle tissue
Canis familiaris [11] = species: Canis familiaris; test: In vitro electrophysiological evaluation in canine cardiac Purkinje fibres reported as maximum percent change Vmax concentration range of 1-100 uM; M = Minimal(<IO%increase or a decrease in CT); format: functional; conditions: Canis lupus familiaris; Purkinje fiber; in short: as §1
Canis familiaris [12] = species: Canis familiaris; test: In vitro electrophysiological evaluation in canine cardiac ventricular muscle reported as maximum % change for conduction time(CT) at 0.1-100 uM concentration range; Minimal (<IO%increase or a decrease in CT); format: functional, Canis lupus familiaris, Muscle tissue
In short: (§4)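 Canine right ventricle and papillary muscle strips in oxygenated Tyrode's solution, fitted with stimulating and recording electrodes. The extra-stimulus conduction-interval method was adapted for in vitro use. FRP and CT were read from a conduction-interval curve before and after various compound concentrations, and expressed as percent change from control. Compounds were taken from 10 mM deionized-water stock into Tyrode's. Each strip was used once as its own control.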

Canis familiaris [13] = species: Canis familiaris; test: In vitro electrophysiological evaluation in canine cardiac ventricular muscle reported as maximum % change for functional refractory period (FRP) at 0.1-100 uM concentration range; design: species or system Canis lupus familiaris, Muscle tissue
Canis familiaris [14] = species: Canis familiaris; test: as §3; format: functional, Canis lupus familiaris, Purkinje fiber; in short: as §1; remark: listed apart in the source
Canis familiaris [15] = species: Canis familiaris; test: In vitro electrophysiological evaluation in canine cardiac Purkinje fibres reported as percent change Vmax concentration range of 0.1-100 uM; format: functional; conditions: Canis lupus familiaris; Purkinje fiber; in short: as §1
Canis familiaris [16] = species: Canis familiaris; test: In vitro electrophysiological activity in canine cardiac Purkinje fibres given as maximum % change for action potential duration at 95% repolarization at 1 uM concentration; format: functional, Canis lupus familiaris, Purkinje fiber; in short: as §2
Canis familiaris [17] = species: Canis familiaris; test: In vitro electrophysiological evaluation in canine cardiac Purkinje fibres reported as % change for action potential duration at 0.1-30 uM concentration range; format: functional, Canis lupus familiaris, Purkinje fiber; in short: as §1
Canis familiaris [18] = species: Canis familiaris; test: In vitro electrophysiological activity in canine cardiac Purkinje fibres given as maximum % change for action potential duration at 10 uM concentration; format: functional, Canis lupus familiaris, Purkinje fiber; in short: as §2
Canis familiaris [19] = species: Canis familiaris; test: In vitro electrophysiological evaluation in canine cardiac ventricular muscle reported as % change for the functional refractory period (FRP) concentration range of 0.1-100 uM; design: species or system Canis lupus familiaris, Muscle tissue; in short: as §4

With Cl.Clc1ccc(CCCC2CC3CCN2CC3)cc1 (centres undefined) the Vmax (Canis familiaris [1]) was -13% and < 10%, the Vmax (Canis familiaris [2]) was less than 10% and the APD95 (Canis familiaris [3]) was 21%. For the same molecule, the APD95 (Canis familiaris [4]) was -20%, the Vmax (Canis familiaris [5]) was -23% and the Vmax (Canis familiaris [6]) was less than 10%. The APD95 (Canis familiaris [7]) was 13%, the APD95 (Canis familiaris [8]) was -20% and the APD95 (Canis familiaris [9]) was 2%. The CT (Canis familiaris [10]) was less than 10%, the Vmax (Canis familiaris [11]) was less than 10% and the CT (Canis familiaris [12]) was less than 10%. For the same molecule, the FRP (Canis familiaris [13]) was 25%, the APD95 (Canis familiaris [14]) was 21% and 12% and the Vmax (Canis familiaris [15]) was -10%. The APD95 (Canis familiaris [16]) was 40%, the APD95 (Canis familiaris [17]) was 30% and the APD95 (Canis familiaris [18]) was 30% and 12%. For the same molecule, the FRP (Canis familiaris [19]) was 25%.
